Measurements: ChEMBL document CHEMBL1811845, “Modulation of GABAA-receptors by honokiol and derivatives: subtype selectivity and structure-activity relationship” (J Med Chem, 2011)

Assays:
[1] = target: T1, Gamma-aminobutyric acid receptor subunit alpha-3/ beta-2 (Homo sapiens, UniProt P34903+P47870); experiment: Modulation of GABA Aalpha3beta2 receptor expressed in Xenopus laevis oocytes assessed as potentiation of GABA-induced chloride current at holding potential -70 mV by two-microelectrode voltage clamp technique; type: cell-based, Oocyte
T1 sequence (P47870 whole entry): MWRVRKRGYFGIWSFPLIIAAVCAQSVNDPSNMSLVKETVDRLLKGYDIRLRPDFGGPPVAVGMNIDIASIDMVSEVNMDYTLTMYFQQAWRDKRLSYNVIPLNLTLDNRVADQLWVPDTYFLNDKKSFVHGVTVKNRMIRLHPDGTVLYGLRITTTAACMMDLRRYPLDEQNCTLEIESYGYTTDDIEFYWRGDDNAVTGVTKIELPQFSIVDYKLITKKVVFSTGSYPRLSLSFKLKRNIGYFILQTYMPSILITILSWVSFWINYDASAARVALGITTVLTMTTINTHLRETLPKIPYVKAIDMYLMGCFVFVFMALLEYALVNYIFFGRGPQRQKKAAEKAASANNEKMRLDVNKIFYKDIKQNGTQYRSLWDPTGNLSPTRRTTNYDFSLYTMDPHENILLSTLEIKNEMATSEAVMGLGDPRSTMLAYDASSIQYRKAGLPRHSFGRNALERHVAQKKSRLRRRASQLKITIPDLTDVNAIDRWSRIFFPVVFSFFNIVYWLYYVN
T1 sequence (P34903 whole entry): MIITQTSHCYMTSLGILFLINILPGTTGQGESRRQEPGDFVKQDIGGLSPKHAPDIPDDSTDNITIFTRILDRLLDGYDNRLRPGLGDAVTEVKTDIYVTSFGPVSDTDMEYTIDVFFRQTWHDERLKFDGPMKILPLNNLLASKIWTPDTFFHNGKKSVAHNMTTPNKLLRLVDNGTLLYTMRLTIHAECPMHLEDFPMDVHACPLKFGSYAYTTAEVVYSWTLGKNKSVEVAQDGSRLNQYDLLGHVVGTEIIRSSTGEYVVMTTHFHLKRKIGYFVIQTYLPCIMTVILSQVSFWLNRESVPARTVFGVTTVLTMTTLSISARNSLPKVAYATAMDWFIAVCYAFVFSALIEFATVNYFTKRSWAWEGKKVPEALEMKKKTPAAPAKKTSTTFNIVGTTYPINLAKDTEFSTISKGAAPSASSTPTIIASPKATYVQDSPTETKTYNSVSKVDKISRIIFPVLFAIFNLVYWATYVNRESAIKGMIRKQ
Summary of the method: (§1)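 Stage V–VI Xenopus oocytes, defolliculated with 2 mg/mL collagenase, injected with α(1, 2, 3 or 5) and β2 cRNAs mixed 1:1, then kept at 18 °C in ND96 (pH 7.4). Enhancement = I(GABA+compound)/IGABA − 1. Curves were Hill-fitted for EC50. Bath DMSO was at most 0.3%, matched in controls.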

Oocyte = experiment: Modulation of GABA alpha1beta2gamma2s receptor expressed in Xenopus laevis oocytes assessed as potentiation of GABA-induced chloride current at holding potential -70 mV at 10 uM by two-microelectrode voltage clamp technique in presence of 300 nM of Diazepam relative to GABA; type: cell-based
[2] = target: T2, Gamma-aminobutyric acid receptor subunit alpha-5/beta-2 (Homo sapiens, UniProt P31644+P47870); experiment: Modulation of GABA Aalpha5beta2 receptor expressed in Xenopus laevis oocytes assessed as potentiation of GABA-induced chloride current at holding potential -70 mV by two-microelectrode voltage clamp technique; type: cell-based, Oocyte; summary of the method: as §1
T2 sequence (P47870 whole entry): T1 sequence (P47870 whole entry)
T2 sequence (P31644 whole entry): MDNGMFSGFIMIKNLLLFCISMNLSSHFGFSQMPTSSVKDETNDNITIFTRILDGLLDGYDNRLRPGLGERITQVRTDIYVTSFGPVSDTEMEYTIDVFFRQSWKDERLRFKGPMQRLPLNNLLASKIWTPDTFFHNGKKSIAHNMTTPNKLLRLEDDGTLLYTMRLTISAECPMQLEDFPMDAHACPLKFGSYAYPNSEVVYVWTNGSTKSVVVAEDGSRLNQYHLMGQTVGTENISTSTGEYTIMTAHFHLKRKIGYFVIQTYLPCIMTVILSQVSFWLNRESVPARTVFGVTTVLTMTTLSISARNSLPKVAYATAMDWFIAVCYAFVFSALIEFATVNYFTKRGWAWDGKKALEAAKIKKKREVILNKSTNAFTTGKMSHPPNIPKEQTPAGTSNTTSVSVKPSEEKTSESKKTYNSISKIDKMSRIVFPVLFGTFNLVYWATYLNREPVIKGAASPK

[3] = Modulation of GABA alpha1beta2gamma2s receptor expressed in Xenopus laevis oocytes assessed as potentiation of GABA-induced chloride current at holding potential -70 mV by two-microelectrode voltage clamp technique; type: cell-based; conditions: Oocyte
Summary of the method: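 Oocytes were injected with α1, β2 and γ2s cRNAs mixed 1:1:10 and stored at 18 °C in ND96 (pH 7.4). GABA was applied at a concentration giving 3–7% of maximal current, determined for each oocyte. Enhancement was taken as (I(GABA+compound)/IGABA) − 1. Concentration–response data were fitted to a Hill equation. Control solutions carried equal DMSO, at most 0.3%.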

[4] = target: Gamma-aminobutyric acid receptor subunit alpha-2/beta-2 (Homo sapiens) (UniProt P47870+P47869); experiment: Modulation of GABA Aalpha2beta2 receptor expressed in Xenopus laevis oocytes assessed as potentiation of GABA-induced chloride current at holding potential -70 mV by two-microelectrode voltage clamp technique relative to GABA; type: cell-based; conditions: Oocyte
Summary of the method: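 Oocytes were injected with α1, α2, α3 or α5 plus β2 cRNA at a 1:1 ratio and stored at 18 °C in ND96, pH 7.4. Enhancement was (I(GABA+compound)/IGABA)−1, and concentration-response data were Hill-fitted for EC50 and nH. Matched DMSO was ≤0.3%.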

C=CCc1ccc(O)c(-c2ccc(O)c(CC=C)c2)c1 [HONOKIOL]
EC50 [1]: 52.4 µM | Activity (Oocyte): 244% | EC50 [2]: 23.4 µM | EC50 [3]: 36.2 µM | Smax [4]: 1130%
